Measured values reported in ChEMBL document CHEMBL3108674, “6-Alkoxy-5-aryl-3-pyridinecarboxamides, a new series of bioavailable cannabinoid receptor type 1 (CB1) antagonists including peripherally selective compounds” (J Med Chem, 2013).
pEC50, pIC50, pKi: −log10 of the molar value. Active and inactive are the calls of the source. The rule behind the calls is not given here.

Key:
Liver microsome = assay: Clearance in rat liver microsomes at 2 uM by LC-MS/MS analysis; format: ADME
Outline: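 Rat liver microsomes at 0.5 mg/mL were incubated with 2 μM compound (final) and an NADPH-regenerating system. Aliquots were taken at 1, 3, 6, 9, 15, 25, 35 and 45 min and quenched in acetonitrile containing internal standard. Depletion was measured by LC-MS/MS. Clmic = −slope × 1000 / protein concentration (mg/mL), not corrected for microsomal protein binding.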

Cannabinoid receptor 2 = Cannabinoid receptor 2 (Homo sapiens, UniProt P34972); assay: Displacement of [3H]CP55940 from human CB2 receptor expressed in CHOK1 cells after 1 hr by liquid scintillation counting analysis; format: cell-based, CHO-K1
Outline: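 Membranes from butyrate-treated (5 mM, 24 h) CHO-K1 cells stably expressing human CB2, incubated with 0.3 nM [3H]CP55940 and increasing ligand concentrations, 60 min, 30 °C, pH 7.4 Tris buffer with 0.1% fatty acid-free BSA and 1% DMSO; nonspecific binding with 10 μM CP55940; filtration, scintillation counting; tested in triplicate.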

Cannabinoid receptor 1 [1] = target: T1, Cannabinoid receptor 1 (Homo sapiens, UniProt P21554); assay: Displacement of [3H]CP55940 from human CB1 receptor expressed in CHOK1 cells after 1 hr by liquid scintillation counting analysis; format: cell-based, CHO-K1
[2] = Plasma protein binding in rat; format: ADME, cell-free; conditions: read-out: PPB (converted)
Rattus norvegicus [3] = assay: Reduction in body fat content in high fat diet-fed Sprague-Dawley rat at 30 mg/kg, po qd after 24 days; format: functional, organism-based; design: dose 30 mg/kg
Outline: (§1)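 Diet-induced obese Sprague-Dawley rats (high responders), single-housed, groups of n = 9 matched for body weight and MRS body fat; drug given as food admix for 24 days alongside pair-fed groups; body weight and food intake measured daily; body fat by MRS; plasma leptin by ELISA; mean ± SEM, ANOVA with Dunnett's test versus vehicle.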

Rattus norvegicus [4] = species: Rattus norvegicus; assay: Reduction in body weight gain in high fat diet-fed Sprague-Dawley rat at […]; format: functional, organism-based
Substance-K receptor = target: T2, Substance-K receptor (Homo sapiens, UniProt P21452); assay: Antagonist activity at human NK2 receptor
T2 sequence (P21452 whole entry): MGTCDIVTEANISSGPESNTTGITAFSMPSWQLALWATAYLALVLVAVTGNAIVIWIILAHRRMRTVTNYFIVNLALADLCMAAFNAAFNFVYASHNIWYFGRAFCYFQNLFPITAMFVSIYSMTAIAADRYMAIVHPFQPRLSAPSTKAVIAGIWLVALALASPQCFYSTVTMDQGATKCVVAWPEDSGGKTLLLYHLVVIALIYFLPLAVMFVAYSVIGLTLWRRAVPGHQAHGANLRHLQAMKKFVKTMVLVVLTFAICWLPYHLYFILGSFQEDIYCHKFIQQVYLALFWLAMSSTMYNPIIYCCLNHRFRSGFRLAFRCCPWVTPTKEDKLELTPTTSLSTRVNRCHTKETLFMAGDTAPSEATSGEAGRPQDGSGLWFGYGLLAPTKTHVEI

[5] = Tmax in rat plasma at 9 mg/kg, po; format: ADME, organism-based; design: dose 9 mg/kg, route oral
[6] = Oral bioavailability in rat at 9 mg/kg; format: ADME, organism-based; conditions: in vivo
[7] = Clearance in rat at 3.3 mg/kg, iv; format: ADME, organism-based; design: dose 3.3 mg/kg, route intravenous; conditions: in vivo
[8] = Ratio of drug level in Sprague-Dawley rat brain to plasma at 30 mg/kg, po qd after 10 days by LC-MS/MS analysis; format: ADME, organism-based; design: dose 30 mg/kg, route oral; conditions: brain and plasma, read-out: BPR
Plasma = assay: Maximum unbound fraction in rat plasma at 9 mg/kg, po; format: ADME, organism-based; design: dose 9 mg/kg, route oral; conditions: in vivo
Cannabinoid receptor 1 [9] = target: T1, Cannabinoid receptor 1; assay: Antagonist activity at human CB1 receptor overexpressed in HEK cells assessed as [35S]GTPgamma binding after 1 hr by liquid scintillation counting analysis; format: functional, cell-based, HEK293
[10] = Cmax in Sprague-Dawley rat plasma at 30 mg/kg, po qd after 10 days by LC-MS/MS analysis; format: ADME, organism-based; design: dose 30 mg/kg, route oral
Outline: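 Male Sprague-Dawley rats (n = 3 per compound) given 30 mg/kg/day as feed admix for 10 days; jugular vein catheter implanted 4 days before sampling; on day 10 switched to drug-free high fat chow, then serial K3EDTA blood samples over 24 h; plasma drug levels by LC-MS.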

Rattus norvegicus [11] = assay: Reduction of leptin level in high fat diet-fed Sprague-Dawley rat plasma at 30 mg/kg, po qd after 24 days by ELISA; format: functional, organism-based; design: dose 30 mg/kg; outline: as §1
[12] = Drug uptake in Sprague-Dawley rat brain at 30 mg/kg, po qd after 10 days by LC-MS/MS analysis; format: ADME, organism-based; design: dose 30 mg/kg, route oral; conditions: read-out: Drug uptake
[13] = Volume of distribution at steady state in rat at 3.3 mg/kg, iv; format: ADME, organism-based; design: dose 3.3 mg/kg, route intravenous; conditions: in vivo, read-out: Vdss
Rattus norvegicus [14] = assay: Maximum unbound fraction in rat at 9 mg/kg, po; format: ADME, organism-based; design: dose 9 mg/kg, route oral; conditions: in vivo
[15] = Ratio of drug level in brain to plasma in rat; format: ADME; conditions: brain and plasma, read-out: BPR
[16] = Cmax in rat plasma at 9 mg/kg, po; format: ADME, organism-based; design: dose 9 mg/kg, route oral

Sequence of Cannabinoid receptor 2 (P34972 whole entry): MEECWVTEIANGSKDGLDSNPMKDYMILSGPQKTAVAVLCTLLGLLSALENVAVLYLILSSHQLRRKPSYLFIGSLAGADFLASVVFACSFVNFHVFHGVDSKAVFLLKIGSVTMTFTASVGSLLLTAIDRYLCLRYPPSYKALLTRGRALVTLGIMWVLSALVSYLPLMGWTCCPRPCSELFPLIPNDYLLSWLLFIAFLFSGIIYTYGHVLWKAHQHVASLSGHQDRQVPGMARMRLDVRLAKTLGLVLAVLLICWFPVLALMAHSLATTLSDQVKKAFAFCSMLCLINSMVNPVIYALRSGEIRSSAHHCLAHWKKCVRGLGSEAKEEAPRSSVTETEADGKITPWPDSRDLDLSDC
T1 sequence (P21554 whole entry): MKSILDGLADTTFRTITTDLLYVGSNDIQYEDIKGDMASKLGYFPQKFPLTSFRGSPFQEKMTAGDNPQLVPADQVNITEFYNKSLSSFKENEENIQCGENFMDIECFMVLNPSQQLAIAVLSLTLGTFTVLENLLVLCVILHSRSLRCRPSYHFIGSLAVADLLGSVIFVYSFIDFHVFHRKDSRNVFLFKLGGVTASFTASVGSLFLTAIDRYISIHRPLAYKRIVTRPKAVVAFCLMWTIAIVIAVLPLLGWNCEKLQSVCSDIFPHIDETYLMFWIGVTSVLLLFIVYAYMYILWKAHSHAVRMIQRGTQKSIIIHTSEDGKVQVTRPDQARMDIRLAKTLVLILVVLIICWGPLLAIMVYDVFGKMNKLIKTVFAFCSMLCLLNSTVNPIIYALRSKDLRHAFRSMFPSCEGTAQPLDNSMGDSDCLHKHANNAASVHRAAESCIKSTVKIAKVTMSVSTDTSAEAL

| Compound | CLH (Liver microsome) | pKi (Cannabinoid receptor 2) | pKi (Cannabinoid receptor 1 [1]) | other results |
| --- | --- | --- | --- | --- |
| O=C(N[C@@H]1CCCC[C@@H]1O)c1cnc(OCC2CC2)c(-c2ccc(Cl)cc2)c1 | 163 µL/min/mg | < 5.30 | 6.73 |  |
| O=C(N[C@@H]1CCCC[C@H]1O)c1cnc(Oc2ccccc2)c(-c2ccc(Cl)cc2)c1 | 353 µL/min/mg | < 5.00 | 5.78 |  |
| O=C(N[C@@H]1CCCC[C@H]1O)c1cnc(OC2CCCCC2)c(-c2ccc(Cl)cc2)c1 | 662 µL/min/mg | < 5.00 | 5.52 |  |
| O=C(N[C@@H]1CCCC[C@H]1O)c1cnc(OCC2CC2)c(-c2cc(C(F)(F)F)ccc2Cl)c1 | 59 µL/min/mg | 5.68 | 7.17 |  |
| O=C(N[C@@H]1CCCC[C@H]1O)c1cnc(OCc2cccnc2)c(-c2ccc(Cl)cc2)c1 | 374 µL/min/mg | < 5.00 | 7.63 |  |
| O=C(N[C@@H]1CCCC[C@H]1O)c1cnc(CCC2CC2)c(-c2ccc(Cl)cc2)c1 | 1503 µL/min/mg | < 5.00 | 7.78 |  |
| O=C(N[C@@H]1CCCC[C@H]1O)c1cnc(OCC2CC2)c(-c2ccc(Cl)c(Cl)c2)c1 |  | 5.90 | 6.52 |  |
| O=C(N[C@@H]1CCCC[C@H]1O)c1cnc(OCc2ncccn2)c(-c2ccc(Cl)cc2)c1 | 12 µL/min/mg | < 5.00 | 7.29 |  |
| O=C(N[C@@H]1CCCC[C@H]1O)c1cnc(OCC(F)(F)F)c(-c2ccc(Cl)cc2)c1 | 23 µL/min/mg | < 5.15 | 7.91 |  |
| O=C(N[C@H]1CCCC[C@H]1O)c1cnc(OCC2CC2)c(-c2ccc(Cl)cc2)c1 | 111 µL/min/mg | < 5.15 | 6.98 |  |
| O=C(N[C@@H]1CCCC[C@H]1O)c1cc(-c2ccc(Cl)cc2)c(OCC2CC2)cn1 |  | 5.82 | < 5.15 |  |
| C[C@](O)(CNC(=O)c1cnc(OCC2CC2)c(-c2ccc(Cl)cc2)c1)C1CC1 | 2.4 µL/min/mg | < 5.00 | 7.46 |  |
| COCCOc1ncc(C(=O)N[C@@H]2CCCC[C@H]2O)cc1-c1ccc(Cl)cc1 | 98 µL/min/mg | < 5.00 | 8.29 | fraction unbound [2]: 0.039; Activity (Rattus norvegicus [3]): inactive; Activity (Rattus norvegicus [4]): inactive; pIC50 (Substance-K receptor): 4.34; Tmax [5]: 30 min; bioavailability [6]: 84%; clearance [7]: 18.6 mL/min/kg; Kp at 240 h [8]: 0.13; Cp(f)max (Plasma): 63 ng/mL; pEC50 (Cannabinoid receptor 1 [9]): 7.94; Cmax [10]: 1000 ng/mL; Activity (Rattus norvegicus [11]): inactive; concentration at 240 h [12]: 130 ng/g; Vd [13]: 0.7 L/kg; fCmax (Rattus norvegicus [14]): 156 nM; Kp [15]: 0.1; Cmax [16]: 1620 ng/mL |
| O=C(N[C@@H]1CCCC[C@H]1O)c1cnc(OC2CCCC2)c(-c2ccc(Cl)cc2)c1 |  | < 5.00 | 6.43 |  |
| O=C(N[C@@H]1CCCC[C@H]1O)c1cnc(OCc2ccncc2)c(-c2ccc(Cl)cc2)c1 | 118 µL/min/mg | < 5.00 | 7.23 |  |
| O=C(N[C@@H]1CCCC[C@H]1O)c1cnc(OCC2CC2)c(-c2ccccc2Cl)c1 |  | < 5.00 | 6.72 |  |
| CCCCOc1ncc(C(=O)N[C@@H]2CCCC[C@H]2O)cc1-c1ccc(Cl)cc1 | 101 µL/min/mg | < 5.00 | 7.36 |  |
| O=C(O)c1ccc(-c2cc(C(=O)N[C@@H]3CCCC[C@H]3O)cnc2OCC2CC2)cc1 |  | < 5.00 | < 5.00 |  |
| O=C(N[C@@H]1CCCC[C@H]1O)c1ccc(OCC2CC2)c(-c2ccc(Cl)cc2)n1 |  | 6.06 | 5.74 |  |
| O=C(N[C@H]1CCCC[C@@H]1O)c1cnc(OCC2CC2)c(-c2ccc(Cl)cc2)c1 |  | 5.58 | 6.61 |  |
| Cc1c(C(=O)N[C@@H]2CCCC[C@H]2O)cc(-c2cc(C(F)(F)F)ccc2Cl)n1CC1CCCCC1 | 1323 µL/min/mg |  |  | pIC50 (Cannabinoid receptor 2): < 5.30; pIC50 (Cannabinoid receptor 1 [1]): 8.02 |

| Compound | CLH (Liver microsome) | pKi (Cannabinoid receptor 2) | pKi (Cannabinoid receptor 1 [1]) | other results |
| --- | --- | --- | --- | --- |
| Cc1cc(COc2ncc(C(=O)N[C@@H]3CCCC[C@H]3O)cc2-c2ccc(Cl)cc2)on1 | 151 µL/min/mg | < 5.00 | 7.97 |  |
| O=C(N[C@@H]1CCCC[C@H]1O)c1cnc(OCC2CC2)c(-c2ccc(C(F)(F)F)cc2)c1 |  | < 5.00 | 7.73 |  |
| N#Cc1ccc(-c2cc(C(=O)N[C@@H]3CCCC[C@H]3O)cnc2OCC2CC2)cc1 |  | < 5.00 | 7.63 |  |
| NS(=O)(=O)c1ccc(-c2cc(C(=O)N[C@@H]3CCCC[C@H]3O)cnc2OCC2CC2)cc1 |  | < 5.00 | < 5.00 |  |
| CN(CC1CC1)c1ncc(C(=O)N[C@@H]2CCCC[C@H]2O)cc1-c1ccc(Cl)cc1 | 1730 µL/min/mg | < 5.00 | 7.29 |  |
| O=C(N[C@@H]1CCCC[C@H]1O)c1cnc(OCC2CC2)c(-c2cccc(Cl)c2)c1 |  | < 5.30 | 6.89 |  |
| O=C(N[C@@H]1CCCC[C@H]1O)c1cnc(OCC2CC2)c(-c2ccc(Cl)cc2Cl)c1 |  | < 5.30 | 6.91 |  |
| O=C(N[C@@H]1CCCC[C@H]1O)c1cnc(OCC2CC2)c(-c2ccc(OC(F)(F)F)cc2)c1 | 0 µL/min/mg | < 5.00 | 7.63 |  |
| O=C(N[C@@H]1CCCC[C@H]1O)c1cnc(OC2CCCC2)c(-c2cc(C(F)(F)F)ccc2Cl)c1 | 367 µL/min/mg |  |  | pIC50 (Cannabinoid receptor 2): 5.62; pIC50 (Cannabinoid receptor 1 [1]): 6.40 |
| CS(=O)(=O)Nc1ccc(-c2cc(C(=O)N[C@@H]3CCCC[C@H]3O)cnc2OCC2CC2)cc1 |  | < 5.00 | 5.72 |  |
| COc1ccc(-c2cc(C(=O)N[C@@H]3CCCC[C@H]3O)cnc2OCC2CC2)cc1 |  | < 5.00 | 7.18 |  |
| O=C(N[C@@H]1CCCC[C@H]1O)c1cnc(OC2CCC2)c(-c2ccc(Cl)cc2)c1 | 210 µL/min/mg | < 5.00 | 6.68 |  |
| NC(=O)c1ccc(-c2cc(C(=O)N[C@@H]3CCCC[C@H]3O)cnc2OCC2CC2)cc1 |  | < 5.00 | < 5.10 |  |
| O=C(N[C@@H]1CCCC[C@H]1O)c1cnc(OCc2ccccn2)c(-c2ccc(Cl)cc2)c1 | 44 µL/min/mg | < 5.00 | 6.86 |  |
| O=C(N[C@@H]1CCCC[C@H]1O)c1cnc(OCC2CC2)c(-c2ccc(Cl)cc2)n1 |  | 6.10 | 7.59 |  |
| O=C(N[C@@H]1CCCC[C@H]1O)c1cc(-c2ccc(Cl)cc2)c(OCC2CC2)nn1 |  | < 5.52 | < 5.30 |  |
| CC(C)Oc1ncc(C(=O)N[C@@H]2CCCC[C@H]2O)cc1-c1ccc(Cl)cc1 |  | < 5.00 | 5.97 |  |
| O=C(NN1CCCCC1)c1cnc(OCC2CC2)c(-c2ccc(Cl)cc2)c1 |  | < 5.00 | 6.25 |  |
| O=C(N[C@@H]1CCCC[C@H]1O)c1cnc(OCc2ccccc2)c(-c2ccc(Cl)cc2)c1 | 20 µL/min/mg | < 5.00 | 7.40 |  |
| O=C(N[C@@H]1CCCC[C@H]1O)c1cnc(OCC2CC2)c(-c2ccc(F)cc2)c1 | 37 µL/min/mg | < 5.00 | 7.37 |  |
